Series [1] can be described thus: Protective index, ratio of TD50 for neurotoxicity in ip dosed albino CD-1 mouse to ED50 for anticonvulsant activity in ip dosed subcutaneous pentylenetetrazole-induced seizure albino CD-1 mouse model. Type of series: toxicity, organism-based. As to conditions: in vivo, read-out: Ratio TD50/ED50. The method in brief: (§1)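 Protective index computed as TD50 (rotarod) divided by ED50 (MES or scPTZ), both from probit analysis on groups of six i.p.-dosed mice.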

The subject of series [2] is Mus musculus. Description: Anticonvulsant activity in albino CD-1 mouse assessed as protection against subcutaneous pentylenetetrazole-induced seizure at 30 to 300 mg/kg, ip measured after 2.0 hrs. Type of series: functional. The method, boiled down:
(§2)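 Male CD-1 mice given compound i.p. (0.5% methylcellulose suspension) at 30, 100, 300 mg/kg, four per group; pentylenetetrazole 85 mg/kg s.c. at 0.5 or 2 h. Absence of clonic convulsions (≥5 s) over 30 min observation counts as protection. Minimum active dose reported.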

The subject of series [3] is Mus musculus. As to the kind of experiment: Anticonvulsant activity in ip dosed albino CD-1 mouse assessed as protection against subcutaneous pentylenetetrazole-induced seizure measured as time to peak effect. It counts as functional. The method in brief: (§3)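 Quantitative work at time of peak effect previously estimated in screening; groups of six mice given various i.p. doses until ≥3 points within 10–90% seizure protection (MES or scPTZ) or minimal motor impairment on rotarod (10 rpm, failure to hold ≥1 min).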

For series [4], the system named is Mus musculus. As to the kind of experiment: Anticonvulsant activity in ip dosed albino CD-1 mouse assessed as protection against subcutaneous pentylenetetrazole-induced seizure. Type of series: functional. The method in brief:
as §3

Series [5] concerns Vibrio harveyi. Description: Antimutagenic activity in Vibrio harveyi BB7XM assessed as inhibition of nitroquinoline-N-oxide-induced revertant colonies. Type of series: functional. The method in brief:
(§4)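 Revertants induced by 4-nitroquinoline-N-oxide (final 40 ng/ml) with versus without test compound; TA100 at 37 °C, V. harveyi strains at 30 °C in BOSS medium. Three independent repetitions; inhibition % = 100 − (R1/R2 × 100); 25–40% moderate, ≥40% strong.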

Series [6] concerns Mus musculus. Description: Neurotoxicity in albino CD-1 mouse assessed as motor impairment at 30 to 300 mg/kg mg/kg, ip measured after 2 hrs by rotarod test. Type of series: toxicity, organism-based. As to conditions: in vivo. The method in brief:
(§5)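 Rotarod in male CD-1 mice at 0.5 and 2 h after i.p. 30, 100 or 300 mg/kg (methylcellulose suspension); motor impairment = inability to keep balance on rod turning at 10 rpm for at least 1 min. Minimum neurotoxic dose reported.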

The test system of series [7] is Mus musculus. Description: Anticonvulsant activity in albino CD-1 mouse assessed as protection against maximal electroshock-induced seizure at 30 to 300 mg/kg, ip measured after 0.5 hrs. Type of series: functional. The method in brief:
(§6)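 Male CD-1 mice (16–26 g), compound suspended in 0.5% methylcellulose/water, i.p. at 30, 100, 300 mg/kg; four mice per group, each used once. Electroconvulsion by electrical stimulus 0.2 s at 50 Hz; protection scored at 0.5 and 2 h. Value is minimum dose showing activity.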

Series [8] is described as follows: Neurotoxicity in ip dosed albino CD-1 mouse assessed as motor impairment by rotarod test. Type of series: toxicity, organism-based. The settings on record: in vivo. The method in brief: as §3
Series [9] deals with Salmonella typhimurium. As to the kind of experiment: Antimutagenic activity in Salmonella typhimurium TA100 assessed as inhibition of nitroquinoline-N-oxide-induced revertant colonies by Ames test. Type of series: functional, Salmonella enterica subsp. enterica serovar Typhimurium. The method in brief: as §4
Series [10] concerns Vibrio harveyi. Description: Antimutagenic activity in Vibrio harveyi BB7 assessed as inhibition of nitroquinoline-N-oxide-induced revertant colonies. Type of series: functional. The method in brief:
as §4

Series [11] deals with Mus musculus. Description: Anticonvulsant activity in albino CD-1 mouse assessed as protection against maximal electroshock-induced seizure at 30 to 300 mg/kg, ip measured after 2.0 hrs. Type of series: functional. The settings on record: for minimal effective dose: CD-1, ip, read-out: MED. The method, boiled down: as §6
Series [12] deals with Mus musculus. As to the kind of experiment: Neurotoxicity in albino CD-1 mouse assessed as motor impairment at 30 to 300 mg/kg mg/kg, ip measured after 0.5 hrs by rotarod test. It counts as toxicity, organism-based. As to conditions: in vivo. The method in brief: as §5
Series [13] deals with Mus musculus. Description: Anticonvulsant activity in albino CD-1 mouse assessed as protection against subcutaneous pentylenetetrazole-induced seizure at 30 to 300 mg/kg, ip measured after 0.5 hrs. It counts as functional. The settings on record: for minimal effective dose: CD-1, 0.5 h, read-out: MED. The method in brief:
as §2

Series [14] has as its system Vibrio harveyi. Description: Mutagenic activity in Vibrio harveyi BB7 assessed as mutagenicity index at 40 ng/ml. It counts as organism-based. The settings on record: in vivo. The method, boiled down:
(§7)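 Ames TA100 liquid pre-incubation (minimal medium, 37 °C) and V. harveyi assay (BOSS medium, 30 °C); test at 40 ng/ml, triplicate. Mutagenic index = induced revertants / spontaneous revertants (DMSO control); M.I. ≥2 considered mutagenic.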

For series [15], the system named is Salmonella typhimurium. Description: Mutagenic activity in Salmonella typhimurium TA100 assessed as mutagenicity index at 40 ng/ml by Ames test. Type of series: toxicity, organism-based. The settings on record: salmonella enterica subsp. enterica serovar typhimurium. The method, boiled down: as §7
In series [16] the test system is Vibrio harveyi. As to the kind of experiment: Mutagenic activity in Vibrio harveyi BB7XM assessed as mutagenicity index at 40 ng/ml. It counts as organism-based. As to conditions: in vivo. The method in brief: as §7
In series [17] the test system is Mus musculus. As to the kind of experiment: Anticonvulsant activity in ip dosed albino CD-1 mouse assessed as protection against maximal electroshock-induced seizure measured as time to peak effect. It counts as functional. The method, boiled down:
as §3

Series [18] deals with Mus musculus. As to the kind of experiment: Antinociceptive activity in albino CD-1 mouse assessed as reduction in licking and biting time during phase 1 at 114.68 mg/kg, ip administered 30 mins prior to formalin challenge relative to control. It counts as functional. Also on record: scale not given: the % may be the effect or the level left.
A further series is filed under the species Rattus norvegicus. Description: Displacement of [3H]BTX from voltage-sensitive sodium channel site2 in rat cerebral cortex at 100 uM measured after 60.0 mins by scintillation counting. It counts as tissue-based.
The subject of series [19] is Mus musculus. Description: Antinociceptive activity in albino CD-1 mouse assessed as reduction in licking and biting time during phase 2 at 114.68 mg/kg, ip administered 30 mins prior to formalin challenge measured between 15.0 to 20.0 mins relative to control. It counts as functional. On the set-up: scale not given: the % may be the effect or the level left.
A short description of series [20]: Protective index, ratio of TD50 for neurotoxicity in ip dosed albino CD-1 mouse to ED50 for anticonvulsant activity in ip dosed maximal electoshock-induced seizure albino CD-1 mouse model. It counts as toxicity, organism-based. As to conditions: in vivo, read-out: Ratio TD50/ED50. The method in brief:
as §1

In series [21] the test system is Mus musculus. As to the kind of experiment: Neurotoxicity in albino CD-1 mouse assessed as motor performance by measuring time spent in chimney at 114.68 mg/kg, ip administered 30 mins prior to chimney test (reference value: 6.29 +/- 2.48 sec). It counts as toxicity, organism-based. As to conditions: in vivo.
Series [22] has as its system Mus musculus. Description: Antinociceptive activity in albino CD-1 mouse assessed as reduction in licking and biting time during phase 2 at 114.68 mg/kg, ip administered 30 mins prior to formalin challenge measured between 15.0 to 30.0 mins relative to control. Also on record: scale not given: the % may be the effect or the level left. Type of series: functional.
Series [23] has as its system Mus musculus. Description: Antinociceptive activity in albino CD-1 mouse assessed as reduction in licking and biting time during phase 2 at 114.68 mg/kg, ip administered 30 mins prior to formalin challenge measured between 25.0 to 30.0 mins relative to control. It counts as functional. Also on record: scale not given: the % may be the effect or the level left.
Series [24] concerns Mus musculus. Description: Anticonvulsant activity in ip dosed albino CD-1 mouse assessed as protection against maximal electroshock-induced seizure. It counts as functional. As to conditions: CD-1, ip. The method, boiled down:
as §3

Series [25] concerns Mus musculus. Description: Neurotoxicity in albino CD-1 mouse assessed as mouse mortality at 300 mg/kg mg/kg, ip measured after 0.5 hrs. It counts as toxicity, organism-based. The settings on record: in vivo. The method, boiled down: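 Male albino CD-1 mice (16–26 g), four per group, each used once. Compounds were suspended in 0.5% methylcellulose/water and injected i.p. at 30, 100 and 300 mg/kg. Acute motor impairment was scored by rotarod at 0.5 and 2 h: inability to stay on a rod turning at 10 rpm for at least 1 min.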

The structures appear in SMILES notation. Activity calls are given as the source filed them. Where only a bound is given, the exact number is not on record here.

As for `CC1(c2ccccc2)CC(=O)N(CC(=O)N2CCC(Cc3ccccc3)CC2)C1=O` (stereo not given), the selectivity ratio in series [1] was more than 8.33. The MED result in the series on Mus musculus [2] and in the series on Mus musculus [7] was “inactive” each time. Also, the Time in the series on Mus musculus [3] and with Mus musculus [17] was 0.5 h throughout. In addition, the 50% effective dose (ED50) with Mus musculus [4] is 60 mg/kg. Further, the “inhibition (INH)” value in the series on Vibrio harveyi [5] is on record as 26%; with Salmonella typhimurium [9] it was 5%; with Vibrio harveyi [10] it was 22%. Also, the MTC result in the series with Mus musculus [6] and in the series on Mus musculus [12] was “Non-toxic” each time. In series [8], the TD50 was more than 500 mg/kg. Moreover, the minimal effective dose with Mus musculus [11] was 300 mg/kg; in the series with Mus musculus [13], 100 mg/kg. Also, the Activity_index in the series with Vibrio harveyi [14] worked out at 1.5; in the series on Salmonella typhimurium [15] it was 0.5; with Vibrio harveyi [16] it was 1.6.
In the case of `CC1(c2ccccc2)CC(=O)N(CC(=O)N2CCN(c3ccc(Cl)c(Cl)c3)CC2)C1=O` (stereo not given), the MED result with Mus musculus [2], in the series with Mus musculus [7] and in the series with Mus musculus [13] was “inactive” throughout. The figures for the “inhibition (INH)” value with Vibrio harveyi [5], in the series on Salmonella typhimurium [9] and in the series on Vibrio harveyi [10] were 63%, 36% and 47%, respectively. Besides, the MTC result in the series on Mus musculus [6] and in the series on Mus musculus [12] was “Non-toxic” in each case. Also, the minimal effective dose in the series on Mus musculus [11] amounted to 300 mg/kg. The Activity_index with Vibrio harveyi [14] is listed as 1.2; in the series on Salmonella typhimurium [15] it was 0.3; in the series with Vibrio harveyi [16], 0.7.
As for `CC1(c2ccccc2)CC(=O)N(CC(=O)N2CCN(c3ccccc3F)CC2)C1=O` (stereo not given), the Activity in the series on Mus musculus [18] is listed as 73.3%; in the series on Mus musculus [19], 98%; with Mus musculus [22], 87.1%; with Mus musculus [23], 81%. Besides, the selectivity ratio stood at 3.11 in series [1] and 2.64 in [20]. In addition, the minimal effective dose came to 300 mg/kg with Mus musculus [2] (CD-1, 2 h, read-out: MED); 100 mg/kg in the series on Mus musculus [7] (CD-1, ip, read-out: MED); 100 mg/kg with Mus musculus [13]. In addition, the inhibition in the series filed under Rattus norvegicus stood at 56.1%. Moreover, the Time is 0.5 h in the series with Mus musculus [3], 6.5 s with Mus musculus [21] and 0.5 h with Mus musculus [17]. For the same compound, the results for the ED50 in the series on Mus musculus [4] and in the series on Mus musculus [24] were 97.1 mg/kg and 115 mg/kg, respectively. For the same compound, the MTC in the series on Mus musculus [6] and in the series with Mus musculus [12] was 300 mg/kg in each case. Besides, the TD50 in [8] turned out to be 302 mg/kg. For the same compound, the MED result in the series on Mus musculus [11] was “inactive”.
Regarding `CC1(c2ccccc2)CC(=O)N(CC(=O)N2CCN(C3CCCCC3)CC2)C1=O` (stereo not given), the MED entry in the series on Mus musculus [2], with Mus musculus [7], in the series on Mus musculus [11] and in the series with Mus musculus [13] was “inactive” throughout. Moreover, the MTC entry is “Non-toxic” in the series on Mus musculus [6] and 300 mg/kg with Mus musculus [12]. Also, the Activity result with Mus musculus [25] is “Toxic”.

Source of the values: ChEMBL document CHEMBL3616366, “Design, synthesis and biological activity of new amides derived from 3-methyl-3-phenyl-2,5-dioxo-pyrrolidin-1-yl-acetic acid” (Eur J Med Chem, 2015).
